Granule exo inh = lytic granule exocytosis inhibition. TALL-104 LAMP-1 surface exposure, flow cytometry; cells stimulated with thapsigargin and PMA. inhibition, % at 10 µM. actives 0.66% (n = 360,000). AID 651702;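 active = inhibition above about 55%, limit read from the data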
V-ATPase pHluor = yeast V-ATPase proton transport regulation by pHLuorin | S. cerevisiae, pHLuorin cytosolic pH fluorescence | response, % at 10 µM | actives 0.37% (n = 350,000); in the data active = response mostly above about 7.3%, no sharp cut-off; inactive = mostly below about 5.4%; note: actives read high
CendR NRP1 mod = modulators of CendR peptide binding to human neuropilin-1; AID 602438; actives 0.85% (n = 360,000); FAM-RPARPAR peptide binding to NRP-1, fluorescence polarization; O14786; inhibition, % at 25 µM;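 active = inhibition or corrected inhibition above about 18%, plus a signal ratio from 0.5 to 1.5, limit read from the data, passing the limit was not always enough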
ASAP1 GAP inh = ASAP1 ArfGAP inhibition; ASAP1-stimulated ARF1 GTP hydrolysis, GDP FP detection; inhibition, % at 16.5 µM; actives 0.19% (n = 360,000); AID 624377; in the data active = inhibition above about 25%
ARFGAP1 inh = rat ARFGAP1 inhibition; AID 651572; actives 0.26% (n = 360,000); Arfgap1-stimulated ARF1 GTP hydrolysis, GDP FP detection; Q62848; inhibition, % at 16.5 µM;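 active = inhibition above a per-plate limit, mean inhibition of low control wells plus 3 SD, cut at about 25% in these data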
Target sequence (Q62848 1-136 limits assumed): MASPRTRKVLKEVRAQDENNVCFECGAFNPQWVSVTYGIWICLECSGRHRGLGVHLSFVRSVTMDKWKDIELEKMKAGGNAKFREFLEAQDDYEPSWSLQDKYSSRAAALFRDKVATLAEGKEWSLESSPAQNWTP
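Assay system: Rat Arfgap1 GAP domain (His6, aa 1-136), purified enzyme | Buffer or medium: HEPES 25 mM pH 7.5, NaCl 150 mM, MgCl2, DTT | Schedule: GTP hydrolysis reaction 2 h at 25 °C | Signal: FP of antibody-bound GDP Alexa 633 tracer, ex 620/em 688 nm | Measure: Percent inhibition of Arfgap1-stimulated GTP hydrolysis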
Exocytosis CP01 = lytic granule exocytosis inhibition; shares compounds with Granule exo inh; TALL-104 cells, LAMP-1 externalization, flow cytometry; stimulated with PMA plus thapsigargin; inhibition, % at 10 µM; actives 11% (n = 1,500); AID 651954; in the data active = inhibition above about 60%
Each line names hits and unclear results; the compound was inactive in the other large screens (follow-up assays come after a bar, where shown). The list is not random: actives were taken first. Their share in the collection is about 2.2%.

C=CCCN1[C@@H](Cc2ccccc2)COc2ccccc2S1(=O)=O	none (no result: Granule exo inh, V-ATPase pHluor, CendR NRP1 mod)
CCN1CCN(c2ccc(NC(=O)CCc3c(C)nc4c(-c5ccc(F)cc5)c(C)nn4c3C)cc2)CC1	Granule exo inh 57.2 | Exocytosis CP01 inactive
COc1ccc(CC(=O)NCC2CCCN(Cc3ccc(OC(F)(F)F)cc3)C2)cc1 (centres undefined)	Granule exo inh 66 | Exocytosis CP01 inactive
CCOC(=O)c1c(CSc2ccc(CC)cc2)oc2ccc(O)c(CN(C)C)c12	Granule exo inh 80, V-ATPase pHluor 7.6 | Exocytosis CP01 inactive
CC(=O)N1CCSc2ccc(S(=O)(=O)NCCc3ccc(C)cc3)cc21	Granule exo inh 62 | Exocytosis CP01 inactive
CCN(CC)c1cc(C)c2cc(NC(=O)c3ccccc3OC)ccc2n1	none
O=C(Nc1ccc(Br)cc1)C1CCCN(C2=NS(=O)(=O)c3ccccc32)C1 (centres undefined)	none
CCCCc1nc(N2CCN(C(=O)c3ccco3)CC2)c(C#N)c2c1CCCC2	Granule exo inh 79.4 | Exocytosis CP01 inactive
CC(=O)c1c(CSc2ccccc2)oc2ccc(O)c(CN(C)C)c12	Granule exo inh 66 | Exocytosis CP01 inactive
COc1cccc(C(=O)Oc2ccccc2/C=C\C(=O)c2cc3ccccc3o2)c1	Granule exo inh 86.2 | Exocytosis CP01 inactive
Cc1ccc(Oc2cccc3c2S(=O)(=O)N([C@H](C)c2ccccc2)C[C@@H](COCc2ccccc2)O3)cc1	none (no result: Granule exo inh, V-ATPase pHluor, CendR NRP1 mod)
COc1ccc(CN(C)C(=O)c2ccc(Oc3ccccc3)cc2)cc1F	Granule exo inh 67 | Exocytosis CP01 inactive
CCOc1ccc2nc(SC3CC(=O)N(c4ccc(C)cc4)C3=O)sc2c1 (centres undefined)	Granule exo inh 56 | Exocytosis CP01 inactive
O=S(=O)(Nc1c(O)ccc2ccccc12)c1cccc2ccccc12	none (no result: ASAP1 GAP inh, ARFGAP1 inh)
O=C1NC(c2cccc3ccccc23)Nc2ccccc21 (centres undefined)	none
Cc1ccc(-n2cc(CNCCCn3ccnc3C)c(-c3ccc(F)cc3)n2)cc1	Granule exo inh 57 | Exocytosis CP01 inactive
O=C(c1ccc2ccccc2c1)C1CCCN(C(=O)c2cccnc2)C1 (centres undefined)	Granule exo inh 65.8 | Exocytosis CP01 inactive
CCN1C[C@@H]2[C@@H]3C(=O)N(Cc4ccccc4)C(=O)[C@@H]3[C@](Cc3ccccc3)(C1=O)N2C(=O)c1ccccc1	none
COc1ccc(NC(=O)CNc2cc(S(=O)(=O)N3CCOCC3)ccc2NCC2CCCO2)cc1 (centres undefined)	none
N#Cc1ccc2nc(-c3ccc(CN4CCC(n5cc(-c6ccccc6)[nH]c5=O)CC4)cc3)c(-c3ccccc3)nc2c1	none (no result: Granule exo inh, V-ATPase pHluor, CendR NRP1 mod)
COc1ccccc1N(C)S(=O)(=O)c1ccc(Cl)c(C(=O)NNC(=O)c2ccccc2O)c1	none
Cc1ccc2nc(N(CCCN(C)C)C(=O)c3cc(-c4cccs4)nc4ccccc34)sc2c1	Granule exo inh 72 | Exocytosis CP01 inactive
Cn1c(Cl)c(C(=O)Nc2ccc(Cl)cc2)c2ccccc21	Granule exo inh 69 | Exocytosis CP01 inactive
C[C@@H]1CC=C[C@H]2[C@H]1C(=O)N(Cc1ccccc1)[C@H]2c1ccc(F)c(-c2ccc(N(C)C)cc2)c1	none
COc1ccc(N(CC(=O)Nc2cc(C)on2)S(=O)(=O)c2cc(C)ccc2C)cc1	Granule exo inh 57 | Exocytosis CP01 inactive
Clc1ccc(-c2c(C3=NCCCN3)nnn2-c2ccc(Cl)cc2)cc1	Granule exo inh 56 | Exocytosis CP01 inactive
COC(=O)Cc1nnn2c1[C@H](C)[C@@H](OC)c1ccccc1-2	none (no result: Granule exo inh, V-ATPase pHluor, CendR NRP1 mod)
CC(Nc1nc(-c2cccnc2)nc2ccccc12)c1ccc(F)cc1 (centres undefined)	Granule exo inh 65 | Exocytosis CP01 inactive
Cc1ccccc1OCC(O)CN(Cc1ccccc1O)C1CCCCC1 (centres undefined)	Granule exo inh 68 | Exocytosis CP01 inactive
CCCCn1c(NS(=O)(=O)c2ccc(C)cc2)c(S(=O)(=O)c2ccccc2)c2nc3ccccc3nc21	Granule exo inh 68 | Exocytosis CP01 inactive
CN(CC(=O)NC1CCCCCC1)S(=O)(=O)c1ccc(F)cc1	none
CCCCCC[N+](C)(C)CC/C=C1/c2ccccc2Sc2ccc(Cl)cc21	none
Clc1ccc(CNc2ccc(N3CCN(Cc4ccccc4)CC3)cc2)cc1	Granule exo inh 67 | Exocytosis CP01 inactive
CN(CC(=O)NCC1CCCO1)S(=O)(=O)c1ccc(Br)cc1 (centres undefined)	none
